Measurements taken from ChEMBL document CHEMBL4513216, “Probing the Open Global Health Chemical Diversity Library for Multistage-Active Starting Points for Next-Generation Antimalarials” (ACS Infect Dis, 2020).

Test: Toxicity liver stage against HepG2, at 10uM
Type: cell-based
Set-up: test concentration 10 uM, cell line HepG2-A16-CD81EGFP
Conditions: human, HepG2-A16-CD81EGFP cells; read-out: INHIBITION
Summary of the method: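 Uninfected HepG2-A16-CD81EGFP cells, 3 × 10^3 per well, 1536-well, plated on prespotted compound at 10 μM final, parasite-free screening media added to match infected plates; puromycin 10 μM positive, DMSO 0.5% negative; run in parallel with 48 h PbLuc assay at 37 °C, 5% CO2; viability by CellTiter-Glo luminescence, normalized to controls.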

| SMILES | cytotoxicity at 10 µM [%] |
| --- | --- |
| Cc1cc(=O)[nH]c(=O)n1Cc1ccccc1 | -42.6 |
| O=C1CO[C@H]2CN(C3CCOCC3)C[C@H]2N1Cc1ccc(F)cc1 | -6.35 |
| Cn1cncc1-c1nnc([C@H]2CCN(C3CCOCC3)C2)o1 | -3.46 |
| CNC(=O)c1cn(C(C)(C)C)c2ncccc12 | -7.85 |
| CN(C)CCNC(=O)Cn1cnc2cc(NC(=O)C3CC3)ccc21 | -14.3 |
| COC(CNC(=O)c1cc(C)on1)c1ccccc1C (configuration not stated) | -17.8 |
| COCc1ncn2c1CN(C(=O)c1ccco1)CC2 | 9.32 |
| Cn1ncc2c1C(COCC1CC1)CN(Cc1ccsc1)C2 (configuration not stated) | -1.11 |
| CC(=O)N1CC(=O)N(c2cnn(C)c2)CC12CCN(Cc1nccs1)C2 (configuration not stated) | 6.03 |
| CCn1cc(S(=O)(=O)N2CCC(C)CC2)c(C)n1 | 8.44 |
| COc1cccc(CNC(=O)c2cc(C)nc(N3CCCCC3)n2)c1 | 20 |
| O=C(c1ccc(COc2ccccc2Cl)o1)N1N=CCC1(O)C(F)(F)F (configuration not stated) | 14.5 |
| O=C(Nc1cc(-c2ccncc2)no1)C1CCC1 | -12.6 |
| CN(C)C(=O)c1cncnc1-c1ccc(CNC(=O)C2CCCO2)cc1 (configuration not stated) | 5.55 |
| Cn1cnc(CN2Cc3nccn3CC2c2ccccc2)c1 (configuration not stated) | 2.98 |
| CCC1CCCCN1C(=O)Cn1nc(-c2ccc(C)o2)cc(N)c1=O (configuration not stated) | 3.27 |
| CCn1ncc(S(=O)(=O)N[C@@H]2CC[C@@H](n3ccnc3C)[C@@H]2O)c1C | 3.65 |
| Cc1c[nH]nc1C1CCCN(c2cnccn2)C1 (configuration not stated) | 8.75 |
| Cc1nnc(N2CCOC(C)(C(=O)NC3CCCC3)C2)c2ccccc12 (configuration not stated) | 7.92 |
| Cc1ccc(-c2nnc(CCC(=O)N3CCCC3c3ccc[nH]3)o2)cc1 (configuration not stated) | -1.31 |
| CC(CN1CCCC1=O)NC(=O)Nc1cccnc1-n1cccn1 (configuration not stated) | -170 |
| CC(C)N(C)C(=O)C1CSCN1S(=O)(=O)c1cc(Cl)ccc1Cl (configuration not stated) | -1.57 |
| O=C(NCCSC1CCCC1)c1cnccn1 | -0.95 |

| SMILES | cytotoxicity at 10 µM [%] |
| --- | --- |
| CC1COCCN1C(=O)c1ccc(=O)n(CCOc2ccccc2)n1 (configuration not stated) | -13.5 |
| O=C(COC1CCOC1)N(CC(F)F)c1cccc(Cl)c1 (configuration not stated) | 3.44 |
| N#Cc1ccc(CN2CCc3sccc3C2)c(F)c1 | -5.13 |
| CC(C)COc1cncc(N2CCCC(CC(N)=O)C2)n1 (configuration not stated) | -1.67 |
| CCN(C(=O)Cn1cc(Cl)cn1)c1ccccc1 | -8.01 |
| CN(CC(=O)NCC(O)c1cccc(F)c1)C(=O)OC(C)(C)C (configuration not stated) | 1.2 |
| CCC(NS(=O)(=O)N1CCOCC1)c1ccccc1OC (configuration not stated) | -45.1 |
| COc1ccc(Br)cc1CN(C)C(C)c1nc(C)no1 (configuration not stated) | -4.02 |
| NC(=O)C(Nc1ccc(Cl)cc1)c1ccc(F)cc1 (configuration not stated) | -0.82 |
| Cc1ccc(CNCc2nccn2C)c(OCC2CC2)c1 | -4.52 |
| CC(c1ncc(C(C)(C)C)o1)N1CCN(Cc2ccco2)CC1 (configuration not stated) | 5.3 |
| c1ccc(Cc2noc(CN3CCCCC3C3OCCO3)n2)cc1 (configuration not stated) | -2.62 |
| COc1cccc(CN(C)Cc2ccccc2C#N)c1OC | -5.92 |
| Cc1noc(Cl)c1CC(=O)NCCOc1ccc(F)cc1F | -2.64 |
| Cc1nn(C(C)C)c(C)c1NC(=O)c1ccc(F)cc1 | -2.27 |
| COCc1nc(C(=O)N(Cc2ccccc2)CC(C)C(=O)O)cs1 (configuration not stated) | 4 |
| C=C(C)CN(CC)S(=O)(=O)c1cccc(F)c1C#N | -6.03 |
| FC(F)(F)c1cccnc1N1CCC(OC2CCOCC2)CC1 | -8.44 |
| CC1CN(C)c2ccccc2CN1C(=O)NCc1ccon1 (configuration not stated) | 7.36 |
| Cc1cc(NC2CCN(c3ccccc3)C2)n2ncnc2n1 (configuration not stated) | 14.7 |
| CCCOc1ccc(NC(=O)NCCC(=O)N(C)C)cc1Cl | -10.9 |
| O=C(Cc1cccs1)NC1CCN(c2cccc(F)c2)CC1 | -24.2 |
| Cc1cc(N2CCC(N(C)C(=O)Nc3ccccc3)CC2)nc(C)n1 | -19.4 |

| SMILES | cytotoxicity at 10 µM [%] |
| --- | --- |
| CCN(C(=O)c1nc2c(s1)CCCN2S(C)(=O)=O)C(C)C | 3.99 |
| Cc1nnc(SCCNc2cc(C3CC3)ncn2)s1 | -6.67 |
| CCCOc1c(CNC2CCSC2)cccc1OC (configuration not stated) | 4.36 |
| O=C1CCCN1CCN1CC=C(c2cnn(C3CCS(=O)(=O)C3)c2)CC1 (configuration not stated) | -0.36 |
| COc1c(F)cc(CN2CCC3(CC2)CN(C)C(=O)O3)cc1Cl | 8.08 |
| Cc1cc(C2CCCN2C(=O)CN2C(=O)OC(C)(C)C2=O)on1 (configuration not stated) | -14.1 |
| Cc1ccc(N2CCN(C(=O)[C@@H]3CCC(=O)N3)CC2=O)cc1 | -4.18 |
| COc1ccc2c(c1)OCC(CNC(=O)c1ccc3[nH]nnc3c1)C2 (configuration not stated) | -7.72 |
| Cc1ccc([C@H]2CN(CCO)C[C@@H]2NC(=O)CN2CCCCC2=O)o1 | 2.1 |
| COc1cccc(Cn2cc(C3=CCN(CCO)CC3)cn2)c1 | -10.2 |
| CN(C)C(C(=O)NCC1(O)CCCCC1)c1cccc(F)c1 (configuration not stated) | -2.07 |
| Cc1cnc(CNCc2cn(CCN3CCSCC3)nc2C)cn1 | -0.629 |
| c1ccc(-c2n[nH]c(CCNc3nnc(C4CCC4)o3)n2)cc1 | 0.677 |
| COc1cccc(N2CCN(CC[C@H](O)c3ccccc3)CC2=O)c1 | 3.61 |
| CC(=O)c1cc(CC(=O)N2CCN(S(=O)(=O)c3ccccc3)CC2)cs1 | -0.943 |
| Cc1cc(C(=O)N2CCCCC2c2nc3cc(F)ccc3[nH]2)no1 (configuration not stated) | 19.6 |
| Cc1cccc(-n2cc(CN3CCN(C)[C@@H]4CS(=O)(=O)C[C@@H]43)cn2)c1 | 2.25 |
| Cc1cc(CN2CCCC2)cc(Oc2ccc3c(c2)CC(CN)O3)c1 (configuration not stated) | 0.298 |
| Cc1nc(C2CCN(CC(=O)NC3CC3)CC2)cc(N2CCOCC2)n1 | 2.39 |
| c1ccc(Cn2cccn2)c(CN2CCC3(CCCNC3)C2)c1 (configuration not stated) | -13 |
| Cc1cc(N2CCN(Cc3nccn3C)CC2)cc(C)n1 | 15.7 |
| Cc1nc[nH]c1-c1nc2cc(S(=O)(=O)N3CCCC3)ccc2n1C | -14.2 |
| Cc1cc(NC(=O)CN2CCCC2Cn2nc(C)nc2C)on1 (configuration not stated) | -3.31 |

| SMILES | cytotoxicity at 10 µM [%] |
| --- | --- |
| CCc1nc(C(=O)N2CCN(CC)CC2)nn1-c1ccccc1Cl | 2.79 |
| Cc1nc(C(=O)N2CCCCC2)nn1-c1ccccc1Cl | -6.46 |
| COc1ccnc(N2CCN(C(=O)N3CCOCC3)CC2)n1 | -1.64 |
| O=C(NCCc1ccco1)Nc1cc(C(F)(F)F)c[nH]c1=O | -12.3 |
| Cc1ccsc1C(=O)NCc1ccnc(N2CCN(C)CC2)c1 | -8.6 |
| CC(C(=O)N1CCN(Cc2ccc3c(c2)OCO3)CC1)n1ccnc1 (configuration not stated) | -9.57 |
| Cc1cccc(C(=O)N2CCCC(c3noc(C)n3)C2)n1 (configuration not stated) | -19.9 |
| CCc1c(C(=O)NCC2CCS(=O)(=O)C2)cnn1-c1ccccc1 (configuration not stated) | -8.22 |
| CC(C)c1nnc2n1CCN(CCS(=O)(=O)c1ccccc1)C2 | -8.22 |
| CC(C)c1nnc2n1CCN(C(=O)c1ccc(N(C)C)nn1)C2 | -9.86 |
| c1ccc(Cn2ccnc2CNCC2CCCN2c2cccnn2)cc1 (configuration not stated) | -9.86 |
| Cc1cnn(CC2CCCCN2CCCS(C)(=O)=O)c1 (configuration not stated) | -10.1 |
| COc1ccc(CC(=O)N2CCCC(n3cccn3)C2)cc1F (configuration not stated) | -4.62 |
| O=C(NCCCN1CCc2ccccc2C1)c1ccccc1Br | -10.2 |
| COc1cc(C(=O)NC(CC(=O)O)c2cccs2)cc(OC)c1C (configuration not stated) | -19.1 |
| COc1ccc(COCC(O)CNC(=O)c2cc(C)no2)cc1 (configuration not stated) | 0.742 |
| Cc1ccccc1CNC(=O)N1CCC(n2cncn2)CC1 | 2.54 |
| Cc1nc(C)n(CC2CCCN(CCOc3ccc(F)cc3)C2)n1 (configuration not stated) | -3.33 |
| c1csc(-c2nc(CN3CCOC(Cn4cccn4)C3)cs2)c1 (configuration not stated) | -8.25 |
| Cc1cc(C)n(CC2CCCN2CC(=O)N(C)Cc2ccco2)n1 (configuration not stated) | -12.2 |
| CCOc1cc(F)ccc1NC(=O)N(C)Cc1cnn(C)c1 | -17 |
| CCCc1ccc(S(=O)(=O)NC(=O)CCC2CCCO2)cc1 (configuration not stated) | -25.7 |
| COc1ccc(CC(=O)Nc2cccnc2N2CCCC2)cc1OC | -22.6 |

| SMILES | cytotoxicity at 10 µM [%] |
| --- | --- |
| Cc1cnn(CC2CN(Cc3nc(C)no3)CCO2)c1 (configuration not stated) | -18.5 |
| COC(=O)C(NC(=O)C(C)C)c1cc(F)ccc1F (configuration not stated) | -4.53 |
| COC1CCN(C(=O)CCc2c(C)nc3ccnn3c2C)CC1 | -5.72 |
| CS(=O)(=O)Cc1cccc(C(=O)N2CCCC(n3cccn3)C2)c1 (configuration not stated) | 5.05 |
| CCn1ncc(CN2CCCC(n3c(=O)oc4ccccc43)C2)c1C (configuration not stated) | 1.83 |
| Cc1cc(C)nc(N2CC=C[C@@H]2C(=O)NCc2ccc3c(c2)OCO3)n1 | -8.49 |
| CN(C)C1CCN(C(=O)c2ccnn2-c2ccc3ccccn23)CC1 | -114 |
| O=C(c1ccoc1)N1CC[C@H]2OCC[C@@]2(COc2ncccc2F)C1 | -9.31 |
| Cc1noc([C@@H]2C[C@H]3CN(Cc4cc(C)on4)C[C@H]3O2)n1 | -9.33 |
| c1coc(CN2CCCC3(COCCN(Cc4c[nH]nn4)C3)C2)c1 (configuration not stated) | -12.2 |
| CC(=O)NCC(=O)N1CC[C@H](OCC2CC2)[C@@H]1Cc1cccnc1 | -1.99 |
| c1coc(CN2CCCn3c(nnc3Cn3cccn3)C2)c1 | -0.945 |
| COCC1c2nnn(CC3CC3)c2CCN1Cc1ccncc1 (configuration not stated) | 3.37 |
| Cc1nc(N2CCOCC2)nc2c1CCN(Cc1cccnc1)CC2 | -0.368 |
| CC(C)N(C)Cc1cncc2c1CCN(Cc1cccs1)C2 | -112 |
| Cc1cc(C(=O)N2C[C@@H]3CC[C@H]2CN(Cc2ccccn2)C3)nc(N)n1 | -0.0925 |
| COc1ccc(CN2C[C@H]3CC[C@@H](C2)N(S(=O)(=O)C2CC2)C3)cc1 | -1.12 |
| NC(=O)NCC(=O)N1C[C@@H]2CC[C@H]1CN(Cc1ccccc1)C2 | -13.4 |
| Cc1cc(C(=O)N2C[C@@H]3CC[C@H]2CN(Cc2ccccn2)C3)nc(C)n1 | 2.36 |
| O=C1CCCC2=Nc3nonc3NC(c3cccc(F)c3F)C12 (configuration not stated) | 0.285 |
